From ChEMBL document CHEMBL1938357, “Inhibition of Dengue virus and West Nile virus proteases by click chemistry-derived benz[d]isothiazol-3(2H)-one derivatives” (Bioorg Med Chem, 2012) come the findings set out here.

Calls of active or inactive are those of the source. No cut-off for these calls is given here.

Experiment [1] deals with dengue virus type 2. The experiment can be described thus: Inhibition of Dengue virus 2 NS2B-NS3 protease expressed in Escherichia coli using Bz-Nle-Lys-Arg-Arg-AMC as substrate at 25 uM measured every 90 sec upto 30 mins by spectrofluorometry. A digest of the protocol:
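DENV2 NS2B(hydrophilic cofactor)-NS3pro, linked via Q-R and expressed in E. coli Top 10 F′, at 25 nM in 200 mM Tris-HCl pH 9.5, 6 mM NaCl, 30% glycerol. Compound at 25 μM (1% DMSO final) was pre-incubated at room temperature with enzyme. Bz-Nle-Lys-Arg-Arg-AMC added at 5.0 μM; read at 37 °C, ex 380/em 460 nm, every 90 s up to 30 min. % inhibition from RFU ± compound; triplicate averages.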

Experiment [2] relates to West Nile virus. The experiment in a line: Inhibition of West Nile virus NS2B-NS3 protease expressed in Escherichia coli using Bz-Nle-Lys-Arg-Arg-AMC as substrate at 25 uM measured every 90 sec upto 30 mins by spectrofluorometry. A digest of the protocol: (§1)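 Detergent re-screen: 200 mM Tris-HCl pH 9.5, 6 mM NaCl, 30% glycerol, 0.1% CHAPS, with DENV2 NS2B-NS3pro at 25 nM or WNV NS2BH-NS3pro (5-residue spacer) at 28 nM. Compound at 25 μM, 1% DMSO final, pre-incubated at room temperature with enzyme. Substrate Bz-Nle-Lys-Arg-Arg-AMC at 5.0 μM; fluorescence at 380/460 nm at 37 °C over 30 min. Percent inhibition from RFU with vs without compound; triplicate averages.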

Experiment [3] in a line: Inhibition of Dengue virus 2 NS2B-NS3 protease expressed in Escherichia coli using Bz-Nle-Lys-Arg-Arg-AMC as substrate by spectrofluorometry. The arrangement: species or system dengue virus type 2.
The nature of experiment [4]: Inhibition of Dengue virus 2 NS2B-NS3 protease expressed in Escherichia coli using Bz-Nle-Lys-Arg-Arg-AMC as substrate measured every 90 sec upto 30 mins by spectrofluorometry. The arrangement: species or system dengue virus type 2. A digest of the protocol: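 Inhibitors at 10 nM, 50 nM, 0.1, 1, 2, 5, 10 and 25 μM were incubated 15 min with DENV2 NS2B-NS3pro (50 nM) in 200 mM Tris-HCl, 6 mM NaCl, 30% glycerol, pH 9.5. Bz-Nle-Lys-Arg-Arg-AMC (5.0 μM) was then added. Signal recorded at 37 °C (ex 380, em 460 nm) with buffer subtracted. IC50 derived by curve fitting.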

Experiment [5] deals with dengue virus type 2. The experiment in a line: Inhibition of Dengue virus 2 NS2B-NS3 protease expressed in Escherichia coli using Bz-Nle-Lys-Arg-Arg-AMC as substrate at 25 uM measured every 90 sec upto 30 mins by spectrofluorometry in the presence of 0.1% CHAPS. A digest of the protocol: as §1

Take `O=C(Cn1sc2ccccc2c1=O)NCc1cn(CCOc2ccccc2)nn1`: the inhibition entry in experiment [1] was “inactive”. As for `COc1ccc(Cn2cc(CNC(=O)Cn3sc4ccccc4c3=O)nn2)cc1`, the inhibition result in experiment [1] was “inactive”. Consider `O=C(Cn1sc2ccccc2c1=O)NCc1cn(CCc2ccccc2)nn1`, for which, in experiment [1], the inhibition entry was “inactive”.

For the compound `CC(C)(C)OC(=O)Cn1cc(CNC(=O)Cn2sc3ccccc3c2=O)nn1`, in experiment [1], the inhibition result is “inactive”. Still for that read-out and setting: under `O=C(Cn1sc2ccccc2c1=O)NCc1cn(CC(=O)Nc2ccccc2)nn1` stands “inactive”.

In the case of `COC(=O)c1cccc(Cn2cc(CNC(=O)Cn3sc4ccccc4c3=O)nn2)c1`, the inhibition result in experiment [1] was “inactive”.

Turning to `O=C(Cn1sc2ccccc2c1=O)NCc1cn(CC(=O)Nc2ccccc2Oc2ccccc2)nn1`, the inhibition result in experiment [1] is “inactive”. As for `O=C(Cn1sc2ccccc2c1=O)NCc1cn(CCCc2ccccc2)nn1`, the inhibition result in experiment [1] was “inactive”. Still for that read-out and setting: for `O=C(Cn1sc2ccccc2c1=O)NCc1cn(Cc2ccccc2)nn1` the value was “inactive”. The term Ki denotes a dissociation constant, usually derived from enzyme kinetics or from competition with a known ligand. Read a high Ki as weaker binding. For orientation: IC50 means the concentration needed to halve the response being measured. Regarding `O=C(Cn1sc2ccccc2c1=O)Nc1cccc(OCc2cn(CC(=O)Nc3ccccc3Oc3ccccc3)nn2)c1`, the inhibition entry in experiment [2], in experiment [5] and in experiment [1] was “Active” in each case. For the same compound, the inhibitory constant (Ki) in experiment [3] amounted to 4.77 µM. Besides, the IC50 in experiment [4] is 3.48 µM. As to `O=C(Cn1cc(COc2cccc(NC(=O)Cn3sc4ccccc4c3=O)c2)nn1)Nc1ccccc1`, the inhibition result in experiment [2], in experiment [5] and in experiment [1] was “Active” in each case. This compound returned a 50% inhibitory concentration (IC50) in experiment [4] of 13.4 µM. With `O=C(Cn1sc2ccccc2c1=O)NCc1cn(CC(=O)Nc2ccc(Oc3ccccc3)cc2)nn1`, the inhibition result in experiment [2], in experiment [5] and in experiment [1] was “Active” each time. In experiment [4], this compound yielded an IC50 of 4.87 µM.

On to `COC(=O)c1cccc(Cn2cc(COc3cccc(NC(=O)Cn4sc5ccccc5c4=O)c3)nn2)c1`, for which the inhibition entry in experiment [5] and in experiment [1] was “Active” each time. As for `O=C(Cn1sc2ccccc2c1=O)NCc1cn(CC(=O)Nc2cccc(Oc3ccccc3)c2)nn1`, the inhibition entry in experiment [5] and in experiment [1] was “Active” throughout. For the compound `O=C(Cn1cc(COc2cccc(NC(=O)Cn3sc4ccccc4c3=O)c2)nn1)Nc1cccc(Oc2ccccc2)c1`, the inhibition result in experiment [2], in experiment [5] and in experiment [1] was “Active” each time. For the same compound, in experiment [4], the half-inhibitory concentration (IC50) was found to be 4.59 µM. Turning to `O=C(Cn1sc2ccccc2c1=O)NCc1cn(CSc2ccccc2)nn1`, in experiment [1], the inhibition result was “inactive”.

In the case of `O=C(Cn1sc2ccccc2c1=O)NCc1cn(Cc2cccc(F)c2)nn1`, the inhibition entry in experiment [1] was “inactive”. Turning to `O=C(Cn1sc2ccccc2c1=O)NCc1cn(CC(=O)c2ccccc2)nn1`, in experiment [1], the inhibition entry was “inactive”.

In the case of `O=C(Cn1cc(COc2cccc(NC(=O)Cn3sc4ccccc4c3=O)c2)nn1)Nc1ccc(Oc2ccccc2)cc1`, the inhibition entry in experiment [2], in experiment [5] and in experiment [1] was “Active” each time. The compound further showed an IC50 in experiment [4] of 4.45 µM.

For `O=C(Cn1sc2ccccc2c1=O)Nc1cccc(OCc2cn(CC(=O)c3ccccc3)nn2)c1`, the inhibition result in experiment [2], in experiment [5] and in experiment [1] was “Active” in each case. In addition, in experiment [4], the midpoint of inhibition, the IC50, lay at 6.22 µM. Take `O=C(O)Cn1cc(CNC(=O)Cn2sc3ccccc3c2=O)nn1`: the inhibition result in experiment [1] was “inactive”. The same measure, in the same setting: for `O=C(Cn1sc2ccccc2c1=O)NCc1cn(Cc2ccc(F)cc2)nn1` the value was “inactive”.
